E coli Lon inh: E. coli protease La inhibition; purified E. coli Lon protease, fluorescence polarization; P0A9M0; inhibition, % at 7.94 µM; AID 602123; actives 0.42% (n = 360,000); in the data active means inhibition above about 13%, passing the limit was not always enough
MT1-MMP act inh: inhibitors of human MT1-MMP activation; AID 651647; P50281; HT1080 RFP-PRO-GFP cells, GFP/RFP ratio fluorescence, overnight; percent of plate control window, DMSO zero; actives 0.061% (n = 360,000); GFP/RFP ratio change, % at 20 µM;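 active means GFP/RFP ratio change of at least 30% with cell ATP level not reduced by more than half and red fluorescence within 50% of control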
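Test system: HT1080 cells expressing an RFP-PRO-GFP fluorescent reporter construct / Compound dosing: single-point 20 µM compound, 1% DMSO / Schedule: cells overnight before dosing, compound overnight, 37 °C, 5% CO2 / Evaluation: GFP/RFP fluorescence ratio / Control set: DMSO and RFP-L50D-GFP cell wells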
iPSC survival up: enhancers of human iPSC single-cell survival. hiPSC single-cell survival, ATPlite luminescence; 100% = ROCK inhibitor wells, 0% = DMSO. actives 0.044% (n = 360,000). AID 602274. survival enhancement, % at 20 µM; in the data active means survival enhancement above about 18%;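 further: cells exposed to compounds for 16 hours before the ATP read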
Tb MetRS inh: blocks T. brucei methionyl-tRNA synthetase activity; purified T. brucei MetRS, ATP depletion, Kinase-Glo luminescence; actives 0.4% (n = 360,000); inhibition, % at 11.9 µM; AID 624268;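 active means inhibition above a per-plate cutoff of the control wells' mean inhibition plus 3 SD, cut at about 5.5% in these data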
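Dosing: 11.9 µM single point; system: parasite MetRS enzyme; technique: luminescence of leftover ATP; times: 15 min enzyme-compound preincubation, 2 h reaction, 10 min detection, 25 °C; replicates: each compound tested once; read-out basis: percent inhibition relative to median high and low control wells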
SKN-1 inh: blocks SKN-1 activity in C. elegans; actives 0.49% (n = 360,000); C. elegans VP596 Pgst-4::GFP/RFP ratio, acrylamide-induced, 24 h; inhibition, % at 21.8 µM;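 active means interference check ratio from 0.5 to 1.5 plus GFP to RFP signal ratio inhibition reaching or exceeding a fixed threshold, cut at about 30% in these data, passing the limit was not always enough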
PREPL inh: inhibitors of human prolyl oligopeptidase-like enzyme PREPL | recombinant PREPL, fluorescence polarization activity-based probe | inhibition, % at 5.96 µM | actives 0.68% (n = 320,000) | AID 2751
Target sequence (Q4J6C6 whole entry, looked up): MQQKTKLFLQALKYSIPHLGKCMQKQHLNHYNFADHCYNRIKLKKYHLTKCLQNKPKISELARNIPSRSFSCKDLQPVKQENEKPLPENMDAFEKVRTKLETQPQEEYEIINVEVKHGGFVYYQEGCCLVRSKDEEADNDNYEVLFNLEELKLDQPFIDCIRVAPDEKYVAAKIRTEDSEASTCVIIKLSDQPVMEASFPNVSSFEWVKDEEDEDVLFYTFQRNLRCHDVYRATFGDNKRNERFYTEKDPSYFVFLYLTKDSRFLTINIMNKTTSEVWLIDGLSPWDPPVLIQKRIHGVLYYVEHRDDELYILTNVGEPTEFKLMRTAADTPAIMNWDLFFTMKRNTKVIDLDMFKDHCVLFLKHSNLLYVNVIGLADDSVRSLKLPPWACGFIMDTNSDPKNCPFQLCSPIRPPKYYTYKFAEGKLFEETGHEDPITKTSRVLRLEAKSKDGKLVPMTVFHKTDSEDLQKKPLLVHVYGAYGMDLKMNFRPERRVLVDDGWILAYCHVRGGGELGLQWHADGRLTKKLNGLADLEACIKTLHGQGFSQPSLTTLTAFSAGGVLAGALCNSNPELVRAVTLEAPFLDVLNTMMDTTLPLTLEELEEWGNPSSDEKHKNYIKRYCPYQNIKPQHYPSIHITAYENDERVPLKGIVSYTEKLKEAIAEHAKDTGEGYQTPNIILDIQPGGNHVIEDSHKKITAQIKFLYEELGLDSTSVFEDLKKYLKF
PREPL confirm: human PREPL inhibition, confirmation. shares compounds with PREPL inh. recombinant PREPL, fluorescence polarization activity probe. inhibition, % at 5.96 µM. actives 67% (n = 2,000). AID 2803
Numbers stand for hits; – = inactive; · = not tested or not shown. Hits are enriched below; roughly 1.8% of the tested compounds scored in any of these assays. Unless noted, no stated cut-off is given here; in the data, active means inhibition above about 43%; inactive means the rest.

SMILES | E coli Lon inh | MT1-MMP act inh | iPSC survival up | Tb MetRS inh | SKN-1 inh | PREPL inh | PREPL confirm
c1cc2c(cc1CNc1ccc(N3CCOCC3)cc1)OCO2 | – | – | – | – | – | 57 | –
CCOc1ccc(OCC)c(NC(=O)CN2CCN(c3cccc(C)c3)CC2)c1 | – | – | – | – | – | – | ·
CCOc1c2ccc(C(=O)NCc3ccc(OC(F)(F)F)cc3)cc2nn1CC | – | – | – | – | – | – | ·
Cc1ccc(OCC(=O)Nc2ccc(N3CCN(C(=O)c4ccco4)CC3)cc2)cc1C | – | – | – | – | – | 51.7 | 56.5
Cc1c(C(=O)NCc2ccccc2C(F)(F)F)sc(=O)n1Cc1cccc(C(F)(F)F)c1 | – | – | – | – | – | · | ·
NCCSc1c(-c2ccc(Cl)cc2)[nH]c2ccccc12 | – | – | – | – | – | 46 | –
Cc1cccnc1NC(=O)CCc1c[nH]c2ccccc12 | – | – | – | – | – | 46 | –
Cc1nc2ccccc2c(=O)n1/N=C/c1ccc(O)c(O)c1O | – | – | – | – | – | 45 | –
COc1ccc(C(=O)NCCNc2nc3cc(C)cc(C)c3cc2C#N)nc1 | · | – | · | – | – | · | ·
NS(=O)(=O)c1cccc(C(=O)NC2CCSc3ccccc32)c1 (centres undefined) | – | – | – | – | – | – | ·
CCOc1ccc(NCc2nc3ccccc3n2CCOc2ccccc2)cc1 | – | – | – | – | – | 45.4 | 44.8
COc1ccc(C2c3ccc4ccccc4c3Oc3ncn(CCCN(C)C)c(=N)c32)cc1 (centres undefined) | – | – | – | – | – | 44.7 | –
O=C1/C(=C/c2ccc([N+](=O)[O-])cc2)C=C(c2ccccc2)N1c1ccccc1 | – | – | – | – | – | – | ·
CCOc1ccccc1NC(=O)COc1cccnc1[N+](=O)[O-] | – | – | – | – | – | – | ·
N#CC(C#N)=C1C=CC=CN1/C(=C\c1ccccc1Cl)C(=O)c1ccccc1 | – | – | – | – | – | – | ·
CCN(C)C1CN(Cc2cn(Cc3ccc(C)cc3)nn2)S(=O)(=O)C1 (centres undefined) | – | – | – | – | – | · | ·
Clc1ccc(-c2csc(=Nc3cccnc3)n2CCCn2ccnc2)cc1Cl | – | – | – | – | – | 56 | 58
Cc1[nH]c(=O)c(C#N)c2c1COC(C)(C)C2 | – | – | – | – | – | – | ·
CCOc1ccc2nc(SCC(=O)NCc3ccc4c(c3)OCO4)[nH]c2c1 | – | – | – | – | – | – | ·
COC(=O)[C@@]12C[C@@H](CC(=O)N3CCSCC3)C(=O)N(Cc3ccccc3)C1=CCC(C)(C)C2 | · | – | · | – | – | · | ·
Nc1cc(N)cc(-c2nc3ccccc3o2)c1 | – | – | – | – | – | 55.4 | –
CCOC(=O)C1CCCN(C(=O)c2c(-c3ccccc3Cl)noc2C)C1 (centres undefined) | – | – | – | – | – | – | ·
CC1(C)CC(=O)C(C=Nc2ccc(O)c(N=CC3=C(O)CC(C)(C)CC3=O)c2)=C(O)C1 | – | – | – | – | – | – | ·
Cc1ccc(C)c(-c2nn(-c3cc(N4CCN(CCO)CC4)ccc3[N+](=O)[O-])c(=O)c3ccccc23)c1 | – | – | – | – | – | 62 | 57
CCN1C(=O)CS/C1=N\S(=O)(=O)c1ccc(Cl)cc1 | – | – | – | – | – | – | ·
SMILES | E coli Lon inh | MT1-MMP act inh | iPSC survival up | Tb MetRS inh | SKN-1 inh | PREPL inh | PREPL confirm
CN1CCc2c(C#N)c(N3CCCCC3)nc(NCc3ccccc3)c2C1 | – | – | – | – | – | – | ·
Cc1ccc(SCC(=O)Nc2ccc(N3CCOCC3)cc2)cc1 | – | – | – | – | – | – | ·
Cc1ccc(-c2[nH]c3ccccc3c2SCCN)cc1 | – | – | – | – | – | 57 | –
CN1/C(=C\C(=O)CSc2cccc[n+]2[O-])C(C)(C)c2ccccc21 | – | – | – | – | – | – | ·
COc1ccc(-n2c(SCC(=O)Nc3ccc(C)cc3)nc(O)c(Cc3ccccc3)c2=O)cc1 | – | – | – | – | – | – | ·
Cc1nn(-c2ccc(Br)cc2)c(=O)c2ccccc12 | – | – | – | – | – | 75 | –
O=C(Cc1ccc(Cl)cc1)Nc1ccc(N2CCN(C(=O)c3ccco3)CC2)cc1 | – | – | – | – | – | 47.3 | 52.9
